INS-1E ATP HTS – preserves ATP levels in cytokine-treated INS-1E cells; INS-1E cytokine-induced death, ATP luminescence, 48 h; normalised: neutral wells 0, positive control 100; protection from cytokine-induced ATP loss, % at 10 µM; 20,000 tested, 0.1% active; AID 488910;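 active = mean replicate protection from cytokine-induced ATP loss at least 50% and at least 75% of replicates each reaching 50%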
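Test system: INS-1E rat cells | Quantity: 8000 cells per well | Medium: Phenol-red-free RPMI with 5% fetal bovine serum | Reagent: Cytokine cocktail of IFN-γ, TNF-α and IL-1β | Doses: One compound concentration, pin transfer | Timing: 48 h co-treatment, 10 min post-lysis read | Technique: Luminescent ATP assay (CellTiter-Glo)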
A1 apoptosis 2 – A1 inhibition read as caspase activation. 24,000 tested, under 10 active. MEF A1-2A-BIM cells, caspase-Glo luminescence, 3 h; percent of clofoctol response, DMSO zero. AID 2465. caspase activation, % (concentration not given with the values); in the data active = caspase activation above about 5.9%
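system = A1-2A-BIM-expressing MEF cells | quantity = 2500 MEF cells/well | dosing = 50 nL compound per well, pinned | schedule = overnight cell settling, then 3 h compound exposure, 37 °C | signal = luminescence from DEVD-luciferin Caspase-Glo reagent, 1:1 in 50 mM HEPES, 1 h RT | read-out = Caspase-3/7 activation, seen as rise in luminescence signal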
T cruzi intra – inhibitors of intracellular Trypanosoma cruzi; intracellular Trypanosoma cruzi in host cells, plate reader; activity score (inhibition), % at 5.01 µM; 22,000 tested, 4.9% active; AID 651903; in the data active = activity score above about 55%;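 note: parasites and compound incubated about four days before reading; 0% = median of neutral control wells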
Numbers without * were called inactive; ? = inconclusive; / = not tested or not shown. Shown is part of a subset that was picked to be rich in hits.

SMILES | INS-1E ATP HTS | A1 apoptosis 2 | T cruzi intra
C[C@H](CO)N1C[C@H](C)[C@H](CN(C)Cc2ccc(Cl)c(Cl)c2)Oc2ccc(NC(=O)Cc3cn(C)c4ccccc34)cc2CC1=O | -24 | 0 | 54
C[C@H]1CN([C@@H](C)CO)C(=O)c2cccc(NC(=O)Nc3ccc(C(F)(F)F)cc3)c2O[C@@H]1CN(C)C | -12 | 0 | 38
Cc1ccc(S(=O)(=O)Nc2ccc3c(c2)C(=O)N([C@@H](C)CO)C[C@H](C)[C@@H](CN(C)Cc2ccc(-c4ccccc4)cc2)O3)cc1 | -5 | 0 | 78*
C[C@@H]1CN([C@H](C)CO)C(=O)c2cccc(NS(=O)(=O)c3ccc(F)cc3)c2O[C@H]1CN(C)Cc1ccc(C(=O)Nc2ccccc2N)cc1 | 5 | 1 | 41
C[C@H](CO)N1C[C@H](C)[C@H](CN(C)C(=O)NC2CCCCC2)Oc2c(NS(=O)(=O)c3ccc(F)cc3)cccc2C1=O | -2 | 3 | 59*
C[C@@H]1CCCCO[C@H](CN(C)C(=O)Nc2ccccc2)[C@H](C)CN([C@H](C)CO)C(=O)c2cc(NC(=O)Cc3ccccc3)ccc2O1 | / | -1 | /
C[C@@H]1CN([C@H](C)CO)C(=O)Cc2cc(NC(=O)c3ccncc3)ccc2O[C@@H]1CN(C)S(=O)(=O)c1cn(C)cn1 | 1 | / | 6
C[C@H](CO)N1C[C@H](C)[C@@H](CN(C)Cc2ccc(Oc3ccccc3)cc2)Oc2ccc(NC(=O)C3CCCCC3)cc2CC1=O | / | 0 | /
C[C@@H]1CCCCO[C@H](CN(C)C(=O)Nc2ccc(C(F)(F)F)cc2)[C@@H](C)CN([C@H](C)CO)C(=O)c2cc(NS(=O)(=O)c3cccs3)ccc2O1 | 0 | / | /
C[C@H]1CN([C@@H](C)CO)C(=O)c2cc(NS(=O)(=O)c3cccs3)ccc2O[C@@H]1CN(C)Cc1ccc(C(F)(F)F)cc1 | / | 0 | /
COc1ccc([Si](C)(C)[C@@H]2[C@@H](CCO)O[C@]3(C(=O)N4c5c(cc(OC)cc53)C(C)=CC4(C)C)[C@H]2C)cc1 | / | 27* | /
C[C@@H]1CN([C@@H](C)CO)C(=O)Cc2cc(NC(=O)CCC(F)(F)F)ccc2O[C@H]1CN(C)Cc1ccc(-c2ccccc2)cc1 | / | 2 | /
C[C@@H]1CCCCO[C@H](CN(C)Cc2ccc(C(F)(F)F)cc2)[C@@H](C)CN([C@@H](C)CO)C(=O)c2cc(N(C)C)ccc2O1 | / | 1 | /
CC(C)(C)[C@H]1C=C(C(=O)O)O[C@@H](OCCCCO)C1 | / | 0 | /
C[C@@H]1CN([C@H](C)CO)C(=O)Cc2cc(NC(=O)Nc3cccc4ccccc34)ccc2O[C@@H]1CN(C)Cc1ccccc1 | -19 | 2 | 68*
C[C@H]1CN([C@@H](C)CO)C(=O)c2cc(NS(=O)(=O)c3ccccc3)ccc2O[C@H]1CN(C)Cc1ccc(Cl)c(Cl)c1 | / | -1 | 52*
C[C@@H]1CN([C@@H](C)CO)C(=O)Cc2cc(NC(=O)NC3CCCCC3)ccc2O[C@H]1CN(C)S(=O)(=O)c1ccc(Cl)cc1 | / | 0 | /
C[C@@H]1CN([C@H](C)CO)C(=O)c2cc(NC(=O)Nc3cccc4ccccc34)ccc2O[C@@H]1CN(C)Cc1ccc(Cl)c(Cl)c1 | -12 | / | 54
C[C@@H]1CN([C@H](C)CO)C(=O)c2cccc(NC(=O)Nc3ccc4c(c3)OCO4)c2O[C@H]1CN(C)Cc1ccc(C(=O)Nc2ccccc2N)cc1 | 10 | / | 77*
C[C@H]1CN([C@@H](C)CO)C(=O)Cc2cc(NC(=O)Nc3cccc4ccccc34)ccc2O[C@@H]1CN(C)Cc1ccc2c(c1)OCO2 | -22 | 0 | 64*
C[C@H]1CN([C@@H](C)CO)C(=O)c2cccc(NC(=O)Nc3ccc4c(c3)OCO4)c2O[C@@H]1CN(C)Cc1ccc(C(=O)Nc2ccccc2N)cc1 | 10 | -1 | 68*
C[C@H](CO)N1C[C@H](C)[C@H](CN(C)C(=O)NC2CCCCC2)Oc2ccc(NS(=O)(=O)c3ccccc3)cc2CC1=O | -5 | 0 | -5
C[C@@H]1CN([C@@H](C)CO)C(=O)Cc2cc(N(C)C)ccc2O[C@@H]1CN(C)Cc1ccc(Cl)c(Cl)c1 | -17 | -1 | 43
C[C@@H]1CCCCO[C@@H](CN(C)CC2CCCCC2)[C@@H](C)CN([C@H](C)CO)C(=O)c2cc(NC(=O)Nc3ccc4c(c3)OCO4)ccc2O1 | -25 | -3 | 58*
CC(C)OC(=O)N(C)C[C@H]1OCc2cnnn2CCCC(=O)N([C@H](C)CO)C[C@H]1C | / | / | -25
SMILES | INS-1E ATP HTS | A1 apoptosis 2 | T cruzi intra
C[C@@H]1CN([C@@H](C)CO)C(=O)Cc2cc(NC(=O)NC3CCCCC3)ccc2O[C@@H]1CN(C)Cc1ccc(Oc2ccccc2)cc1 | -17 | / | 53
O=C(N/N=C/C(Br)=C/c1ccccc1)c1ccccc1O | 31 | -5 | -57
C[C@@H]1CN([C@H](C)CO)C(=O)Cc2cc(NC(=O)Nc3ccc(C(F)(F)F)cc3)ccc2O[C@H]1CN(C)Cc1ccc(Oc2ccccc2)cc1 | -16 | 0 | 62*
C[C@H]1CN([C@@H](C)CO)C(=O)c2cc(NC(=O)CCCN(C)C)ccc2O[C@@H]1CN(C)Cc1ccc(C(F)(F)F)cc1 | 1 | / | 8
C[C@H](CO)N1C[C@H](C)[C@H](CN(C)C(=O)NC2CCCCC2)Oc2ncc(C#Cc3cccc(F)c3)cc2C1=O | / | / | 63*
C[C@H]1CN([C@@H](C)CO)C(=O)c2cc(NC(=O)Nc3ccc(C(F)(F)F)cc3)ccc2O[C@@H]1CN(C)Cc1ccc(C(F)(F)F)cc1 | / | ? | 72*
C[C@@H]1CN([C@@H](C)CO)C(=O)c2cccc(NC(=O)Nc3ccc4c(c3)OCO4)c2O[C@H]1CN(C)Cc1ccc(C(=O)Nc2ccccc2N)cc1 | -1 | 1 | 68*
C[C@H]1CN([C@@H](C)CO)C(=O)c2cccc(NC(=O)c3nc4ccccc4s3)c2O[C@H]1CN(C)Cc1ccc(C(F)(F)F)cc1 | -48 | 1 | 49
C[C@H](CO)N1C[C@H](C)[C@H](CN(C)Cc2ccc(C(F)(F)F)cc2)OCCCC[C@H](C)Oc2ccc(NC(=O)CCC(F)(F)F)cc2C1=O | / | 1 | /
Cc1cccc(CN(C)C[C@@H]2Oc3ncc(-c4ccc(F)cc4)cc3C(=O)N([C@H](C)CO)C[C@@H]2C)c1 | / | / | 34
O=C(NCc1ccc(F)cc1)[C@H]1C[C@H]2C(=O)N[C@@H](Cc3ccccc3)C(=O)N2[C@H]1c1cccc(OCCO)c1 | / | 1 | /
C[C@H](CO)N1C[C@H](C)[C@@H](CN(C)Cc2ccc(C(F)(F)F)cc2)OCCCC[C@H](C)Oc2ccc(NS(=O)(=O)c3ccc(F)cc3)cc2C1=O | / | 2 | /
Cc1ccsc1/C=N\NC(=O)CCCCC(=O)NO | 59* | / | 9
C[C@@H]1CN([C@H](C)CO)C(=O)Cc2cc(NC(=O)Cc3cn(C)c4ccccc34)ccc2O[C@@H]1CN(C)Cc1ccc(Oc2ccccc2)cc1 | -55 | 1 | 65*
C[C@H]1CN([C@@H](C)CO)C(=O)Cc2cc(NS(=O)(=O)c3ccc(Cl)cc3)ccc2O[C@@H]1CN(C)S(=O)(=O)c1cccs1 | 12 | / | -33
C[C@H](CO)N1C[C@H](C)[C@H](CN(C)Cc2ccc(-c3ccccc3)cc2)Oc2c(NC(=O)c3nc4ccccc4s3)cccc2C1=O | -42 | / | 60*
C[C@@H]1CN([C@@H](C)CO)C(=O)Cc2cc(NC(=O)C3CC3)ccc2O[C@@H]1CN(C)Cc1ccc(Cl)c(Cl)c1 | -22 | 0 | 25
C[C@@H]1CN([C@@H](C)CO)C(=O)c2cccc(NC(=O)NC3CCCCC3)c2O[C@@H]1CN(C)S(=O)(=O)c1cccs1 | 0 | 1 | -8

Compound activity: PubChem, Broad Institute
